Source: PubChem BioAssay (Johns Hopkins Ion Channel Center)
Kir21 inh: inhibitors of mouse Kir2.1 inward-rectifier potassium channel | Inward rectifier potassium channel 2 (Mus musculus), P35561 | HEK293-Kir2.1, FluxOR thallium flux fluorescence; stronger effect = lower value | B-score at 10 µM | 0.85% of 310,000 active | AID 1672, 2009;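 active = fluorescence ratio B-score at or below minus 3 SD of library scores, with starting-brightness B-score within 2 SD, cut at about -4.2 in these data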;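 note: channel flux triggered by added potassium and thallium sulfate stimulus; B-score of peak minus minimum fluorescence over baseline after thallium stimulus; more negative B-score means stronger Kir2.1 block with less thallium influx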
KCNK3 block: human KCNK3 channel inhibitors, primary screen, CHO cells, FluxOR thallium flux, B-score. Potassium channel subfamily K member 3 (Homo sapiens), O14649. FluxOR fluorescence; stronger effect = lower value. B-score at 10 µM. 0.84% of 340,000 active;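 active = B-score under library mean minus 4 SD, starting fluorescence ratio at most library mean plus 5 SD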;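 note: more negative B-score means stronger inhibition of thallium flux through KCNK3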
KCNQ1 block: inhibitors of human KCNQ1 channel, primary screen, cell-based, thallium flux, high-throughput; Potassium voltage-gated channel subfamily KQT member 1 (Homo sapiens), P51787; 1.3% of 310,000 active; B-score at 10 µM; CHO-K1 KCNQ1, FluxOR thallium flux fluorescence; stronger effect = higher value;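 active = compounds whose thallium flux B-score, printed positive for inhibition, exceeds three library SD while starting fluorescence stays within three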;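 note: channel opened by potassium depolarization with thallium stimulus after 20 min compound exposure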
KCNQ1 act: potentiators or activators of KCNQ1 channel, primary screen, cell-based, thallium flux, high-throughput; CHO-K1 KCNQ1, thallium flux FluxOR fluorescence; stronger effect = higher value; B-score at 10 µM; 0.35% of 310,000 active;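 active = fluorescence ratio B-score, a plate-corrected score, at least three library SD, with initial intensity B-score within 5 SD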
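assay system = KCNQ1-transfected CHO-K1 cells | medium = assay buffer with matched DMSO | probe or stimulus = depolarizing K+/Tl+ stimulus, K2SO4 and Tl2SO4 each 12.5 mM in 5x stock | dosing = single dose | incubation = dye 90 min, compound 20 min, room temperature | detection = kinetic FluxOR fluorescence, 10 s baseline plus 110 s post-stimulus | evaluation = ratio B score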
KCNK9 inh: KCNK9 potassium channel inhibitors, primary screen, HEK293 cells, thallium flux | Potassium channel subfamily K member 9 (Homo sapiens), Q9NPC2 | FluxOR thallium flux fluorescence; stronger effect = lower value | B-score at 10 µM | 1.2% of 310,000 active | AID 488922, 2010;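 active = ratio B-score over 3 SD below the library mean, with starting fluorescence within 5 SD of its mean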;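 note: negative B-score means less thallium flux so channel inhibition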
hERG protect: hERG rescue from dofetilide block, primary screen, cell-based, CHO-hERG, FluxOR thallium flux, dofetilide IC70 | Voltage-gated inwardly rectifying potassium channel KCNH2 (Homo sapiens), Q12809 | dofetilide IC70 present | activation (rescue from dofetilide block), less the hit threshold, % at 10 µM | 0.51% of 310,000 active | AID 1511, 2009;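 active = activation above the mean of controls blocked by dofetilide plus 5 SD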;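 note: thallium influx through hERG after potassium depolarization seen as dye fluorescence rise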
KCNK9 block conf: KCNK9 potassium channel inhibitors, confirmation, HEK293 cells, thallium flux, duplicate; inhibition, % at 10 µM; 43% of 4,900 active; FluxOR thallium flux fluorescence; shares compounds with KCNK9 inh; AID 492992, 2010;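 active = thallium signal inhibited by more than 5 SD of the compound-free buffer control wells, on both duplicate plates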
Kir21 sel: mouse Kir2.1 channel inhibition, confirmation, selectivity assay for KCNK9 modulator project, cell-based, HEK293, thallium flux. shares compounds with KCNK9 inh. Kir2.1 cells, FluxOR thallium flux fluorescence. inhibition, % at 10 µM. 4% of 4,900 active. AID 492993, 2010;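 active = thallium signal drop more than 5 SD beyond the mean of the no-compound control wells, seen in both duplicate plates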;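 note: signal is fluorescence rise after thallium addition divided by baseline fluorescence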
KCNK9 uninduced: thallium flux in non-induced HEK293 cells, confirmation, counter-screen for KCNK9 inhibitor project, cell-based, second counter screen, non-induced KCNK9-HEK293; shares compounds with KCNK9 inh; FluxOR thallium flux; inhibition, % at 10 µM; 40% of 4,900 active; AID 492997, 2010;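 active = thallium signal drop beyond 5 SD of the untreated control mean, on both duplicate plates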
Hits are given with their value; i = inactive; nt = no result shown. Most compounds without a hit are left out; they make up all but 3.8% or so of the library.

SMILES	Kir21 inh	KCNK3 block	KCNQ1 block	KCNQ1 act	KCNK9 inh	hERG protect	KCNK9 block conf	Kir21 sel	KCNK9 uninduced
CC(C)NC(=O)c1cc(-n2cnnc2)ccc1Cl	i	i	i	i	i	i	nt	nt	nt
CC(/C=N/NC(=O)CSc1ccccn1)=C\c1ccc(C(C)C)cc1	i	i	i	i	-13	i	59%	i	37%
CCC(CC)C(=O)c1c[nH]c(C(=O)NCc2ccncc2)c1	i	i	i	i	i	i	nt	nt	nt
COc1cc(-c2c(C#N)c(N)nc(SCc3ccncc3)c2C#N)cc(OC)c1OC	i	i	i	i	-10	i	i	i	27%
COc1cc(/C=C/C(=O)OCC(=O)Nc2ccc3c(c2)OCCO3)ccc1OCC#N	i	i	i	i	i	i	nt	nt	nt
O=C(OC1C2CCC1C1CN(CCc3ccccc3)CC12)c1ccccc1 (stereo not given)	i	i	i	i	i	i	i	i	i
COc1ccccc1CNCc1ccc(C)cc1	i	i	i	i	i	i	nt	nt	nt
CC1CC(C)CN(C(=O)CSc2nnc(-c3ccco3)o2)C1 (stereo not given)	i	i	i	i	i	i	nt	nt	nt
CC(C)(C)OC(=O)N[C@@H](Cc1ccccc1)C(=O)N[C@@H](CO)[C@H](O)[C@@H]1C[C@@H]1C(=O)NC1CCCCC1	nt	i	nt	nt	nt	nt	nt	nt	nt
COc1ccc(C2c3[nH]c4ccccc4c3CCN2C(=O)Cc2nonc2C)c(F)c1 (stereo not given)	i	i	i	i	i	i	nt	nt	nt
COC(=O)CCCC(=O)N1CCCC(C(=O)c2ccc(OC)cc2C)C1 (stereo not given)	i	i	i	i	i	i	i	i	i
S=C(Nc1ccccc1Cl)N(CCN1CCCCC1)Cc1ccco1	i	i	i	i	i	i	nt	nt	nt
CCCCCCC(=O)Nc1ccc(C(=O)N/N=C/c2cccnc2)cc1	i	i	i	i	i	i	nt	nt	nt
COC(=O)/C=C/c1ccccc1S(=O)(=O)N(Cc1ccccc1)Cc1ccco1	i	i	i	i	-8.5	i	30%	i	38%
CN(Cc1cnn(-c2ccc(F)cc2)c1)Cc1nc(Cc2ccccc2)no1	i	i	i	i	i	i	i	i	i
C[C@@H]1CCC(=O)N(CC[C@H](Oc2ccccc2)c2ccccc2)CC1	i	i	i	i	-15	i	73.5%	i	35.5%
COc1ccc(-n2nc(C(=O)NCC(=O)N3CC(C)CC(C)C3)c3ccccc3c2=O)cc1 (stereo not given)	i	i	i	i	i	i	nt	nt	nt
C=C(CO)C1Cc2cc(C(C)=O)ccc2O1 (stereo not given)	i	i	i	i	i	i	nt	nt	nt
O=C(O)c1cc(-c2ccco2)nc2cc3ccccc3cc12	i	i	i	i	i	i	nt	nt	nt
CSCCC(C(=O)OCC(=O)c1ccc(C)c(C)c1)N1C(=O)c2cc(Cl)c(Cl)cc2C1=O (stereo not given)	i	i	i	i	i	i	i	i	i
O=Cc1cc(Cl)ccc1OCCN1CCC(Cc2ccccc2)CC1	-4.8	i	i	i	i	i	i	i	i
Cn1c(=O)c2sccc2n(Cc2ccccc2)c1=O	i	i	i	i	i	i	nt	nt	nt
CC1=C([N+](=O)[O-])C(c2cccc(Br)c2)C2=C(N1)c1ccccc1C2=O (stereo not given)	i	i	10	i	-8.4	i	54%	i	38%
O=C(CSc1n[nH]c(-c2ccc(Br)cc2)n1)N1CCOCC1	nt	i	nt	nt	nt	nt	nt	nt	nt
CCCCOc1ccc(OCCNC(=O)C2CCCN2C(=O)Nc2ccccc2)cc1 (stereo not given)	i	i	i	i	i	i	nt	nt	nt
SMILES	Kir21 inh	KCNK3 block	KCNQ1 block	KCNQ1 act	KCNK9 inh	hERG protect	KCNK9 block conf	Kir21 sel	KCNK9 uninduced
Cc1cccc(C(=O)Nc2ccc(NC(=O)c3ccccc3)cc2)c1	i	i	i	i	-11	i	54%	i	i
CCC(=O)N(C(=O)CC)N1CCN(c2ccncc2S(=O)(=O)N2CCCCC2)CC1	i	i	i	i	-9.3	i	42%	i	42%
CCOC(=O)c1sc(NC(=O)CSc2nc(-c3ccco3)cc(C(F)(F)F)n2)c(C#N)c1C	i	i	i	i	i	i	nt	nt	nt
Cc1ccccc1N1CCN(C2CCCN(C(=O)c3noc4c3CCCC4)C2)CC1 (stereo not given)	i	i	i	i	i	i	i	i	i
COc1ccc(NC(=O)c2ccc(-c3ccc([N+](=O)[O-])cc3)o2)cc1OC	i	i	i	i	-16	i	56%	i	26%
COc1ccccc1OCCSc1nnnn1-c1ccc(C)cc1	i	i	i	i	i	i	i	i	i
C[C@]12CCC(O)CC1CCC1C2CC[C@]2(C)C(c3cc(C(F)(F)F)n[nH]3)CCC12 (stereo not given in full)	i	i	i	i	-13.2	i	33.0%	i	63.0%
CCOC(=O)C(C)/C(C)=N/NC(=O)CCC(=O)Nc1cc(C)ccc1C (stereo not given)	i	i	i	i	i	i	nt	nt	nt
CCN(C(=O)C1CCCN(c2nc(-c3ccc(OC)cc3)no2)C1)c1ccccc1F (stereo not given)	i	i	i	i	i	i	i	i	i
CCN(CC)CC(=O)Nc1ccc(-c2ccc(NC(=O)CN(CC)CC)c(OC)c2)cc1OC	i	i	i	i	i	i	nt	nt	nt
CCc1ccc(-c2cc(C)no2)cc1S(=O)(=O)N1CCN(c2cc(C)ccc2C)CC1	i	i	i	i	i	i	i	i	i
O=C(NCCOc1ccc(Cl)cc1)c1ccc2ccccc2n1	i	i	i	i	i	i	i	i	i
O=C(CSc1nc(CCC2CCCC2)nc2ccccc12)NCc1ccc2c(c1)OCO2	i	i	i	i	-13	i	47%	i	i
c1ccc(-c2cc3c(N4CCN(c5ncccn5)CC4)ncnc3s2)cc1	i	i	i	i	i	i	i	i	i
Cc1ccc(S(=O)(=O)NN2C(=O)/C(=C/c3cccc(F)c3)SC2=S)cc1	i	i	i	10	i	i	i	i	i
CCn1c(SCC#N)nc2c(c1=O)C1(CCCC1)Cc1ccccc1-2	i	i	i	i	-12	i	47%	i	i
